Assay results: ChEMBL document CHEMBL1155297, “Synthesis, antimicrobial and antioxidant activities of substituted pyrazoles, isoxazoles, pyrimidine and thioxopyrimidine derivatives” (2009)
Converted amounts (≈) assume the structure as drawn.

Tested on: Staphylococcus aureus
Assay: Antibacterial activity against Staphylococcus aureus NCIM 5021 at 100 ug/disk after 24 hrs by agar disk diffusion method
Type: functional
Settings: NCIM 5021, 24 h, read-out: IZ
Procedure, shortened: (§1)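 Agar disc diffusion on nutrient agar plates pre-inoculated with each bacterium. Sterile 6 mm filter-paper discs were moistened with compound in DMSO at the stated per-disc amount. Plates were incubated at 37 °C, and the growth-inhibition zone diameter was read after 24 h. Each determination was run in triplicate, and the mean of three independent readings is reported.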

Q: For `N=C1ON=C(N)C1C(CS(=O)(=O)c1ccc(Cl)cc1)S(=O)(=O)c1ccc(Cl)cc1` (centres undefined), which zone of inhibition at 100 µg/disc is on record?
A: 32 mm

Q: With `N=C1ON=C(N)C1C(CS(=O)(=O)c1ccccc1)S(=O)(=O)c1ccccc1` (centres undefined) as the molecule, how does the zone of inhibition at 100 µg/disc read?
A: 29 mm

Tested on: Staphylococcus aureus
Assay: Antibacterial activity against Staphylococcus aureus NCIM 5021 at 200 ug/disk after 24 hrs by agar disk diffusion method
Type: functional
Settings: NCIM 5021, 24 h, read-out: IZ
Procedure, shortened: as §1

Q: With `N=C1ON=C(N)C1C(CS(=O)(=O)c1ccc(Cl)cc1)S(=O)(=O)c1ccc(Cl)cc1` (centres undefined) as the molecule, how does the zone of inhibition at 200 µg/disc read?
A: 33 mm

Q: For `N=C1ON=C(N)C1C(CS(=O)(=O)c1ccccc1)S(=O)(=O)c1ccccc1` (centres undefined), which zone of inhibition at 200 µg/disc is on record?
A: 31 mm

Tested on: Bacillus subtilis
Assay: Antibacterial activity against Bacillus subtilis NCIM 2063 at 100 ug/disk after 24 hrs by agar disk diffusion method
Type: functional
Settings: NCIM 2063, 24 h, read-out: IZ
Procedure, shortened: as §1

Q: For `N=C1ON=C(N)C1C(CS(=O)(=O)c1ccc(Cl)cc1)S(=O)(=O)c1ccc(Cl)cc1` (centres undefined), which zone of inhibition at 100 µg/disc is on record?
A: 31 mm

Q: Which zone of inhibition at 100 µg/disc does the source give for `N=C1ON=C(N)C1C(CS(=O)(=O)c1ccccc1)S(=O)(=O)c1ccccc1` (centres undefined) here?
A: 30 mm

Tested on: Bacillus subtilis
Assay: Antibacterial activity against Bacillus subtilis NCIM 2063 at 200 ug/disk after 24 hrs by agar disk diffusion method
Type: functional
Settings: NCIM 2063, 24 h, read-out: IZ
Procedure, shortened: as §1

Q: With `N=C1ON=C(N)C1C(CS(=O)(=O)c1ccc(Cl)cc1)S(=O)(=O)c1ccc(Cl)cc1` (centres undefined) as the molecule, how does the zone of inhibition at 200 µg/disc read?
A: 34 mm

Q: Which zone of inhibition at 200 µg/disc does the source give for `N=C1ON=C(N)C1C(CS(=O)(=O)c1ccccc1)S(=O)(=O)c1ccccc1` (centres undefined) here?
A: 32 mm

Tested on: Klebsiella pneumoniae
Assay: Antibacterial activity against Klebsiella pneumoniae NCIM 2957 at 100 ug/disk after 24 hrs by agar disk diffusion method
Type: functional
Settings: NCIM 2957, 24 h, read-out: IZ
Procedure, shortened: as §1

Q: Which zone of inhibition at 100 µg/disc does the source give for `N=C1ON=C(N)C1C(CS(=O)(=O)c1ccc(Cl)cc1)S(=O)(=O)c1ccc(Cl)cc1` (centres undefined) here?
A: 26 mm

Q: For `N=C1ON=C(N)C1C(CS(=O)(=O)c1ccccc1)S(=O)(=O)c1ccccc1` (centres undefined), which zone of inhibition at 100 µg/disc is on record?
A: 26 mm

Tested on: Klebsiella pneumoniae
Assay: Antibacterial activity against Klebsiella pneumoniae NCIM 2957 at 200 ug/disk after 24 hrs by agar disk diffusion method
Type: functional
Settings: NCIM 2957, 24 h, read-out: IZ
Procedure, shortened: as §1

Q: For `N=C1ON=C(N)C1C(CS(=O)(=O)c1ccc(Cl)cc1)S(=O)(=O)c1ccc(Cl)cc1` (centres undefined), which zone of inhibition at 200 µg/disc is on record?
A: 29 mm

Q: For `N=C1ON=C(N)C1C(CS(=O)(=O)c1ccccc1)S(=O)(=O)c1ccccc1` (centres undefined), which zone of inhibition at 200 µg/disc is on record?
A: 29 mm

Tested on: Proteus vulgaris
Assay: Antibacterial activity against Proteus vulgaris NCIM 2027 at 100 ug/disk after 24 hrs by agar disk diffusion method
Type: functional
Settings: NCIM 2027, 24 h, read-out: IZ
Procedure, shortened: as §1

Q: Which zone of inhibition at 100 µg/disc does the source give for `N=C1ON=C(N)C1C(CS(=O)(=O)c1ccc(Cl)cc1)S(=O)(=O)c1ccc(Cl)cc1` (centres undefined) here?
A: 28 mm

Q: Which zone of inhibition at 100 µg/disc does the source give for `N=C1ON=C(N)C1C(CS(=O)(=O)c1ccccc1)S(=O)(=O)c1ccccc1` (centres undefined) here?
A: 26 mm

Tested on: Proteus vulgaris
Assay: Antibacterial activity against Proteus vulgaris NCIM 2027 at 200 ug/disk after 24 hrs by agar disk diffusion method
Type: functional
Settings: NCIM 2027, 24 h, read-out: IZ
Procedure, shortened: as §1

Q: Which zone of inhibition at 200 µg/disc does the source give for `N=C1ON=C(N)C1C(CS(=O)(=O)c1ccc(Cl)cc1)S(=O)(=O)c1ccc(Cl)cc1` (centres undefined) here?
A: 30 mm

Q: For `N=C1ON=C(N)C1C(CS(=O)(=O)c1ccccc1)S(=O)(=O)c1ccccc1` (centres undefined), which zone of inhibition at 200 µg/disc is on record?
A: 28 mm

Tested on: Fusarium solani
Assay: Antifungal activity against Fusarium solani NCIM 1330 at 100 ug/disk after 48 hrs by agar disk diffusion method
Type: functional
Settings: NCIM 1330, 48 h, read-out: IZ
Procedure, shortened: (§2)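 Fungal disc diffusion on nutrient agar plates pre-inoculated with each fungus. 6 mm sterile paper discs carried the compound in DMSO at the stated amount per disc. Plates were held at 37 °C, and inhibition-zone diameter was measured after 48 h. Values are the mean of three independent triplicate readings.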

Q: With `N=C1ON=C(N)C1C(CS(=O)(=O)c1ccc(Cl)cc1)S(=O)(=O)c1ccc(Cl)cc1` (centres undefined) as the molecule, how does the zone of inhibition at 100 µg/disc read?
A: 33 mm

Q: Which zone of inhibition at 100 µg/disc does the source give for `N=C1ON=C(N)C1C(CS(=O)(=O)c1ccccc1)S(=O)(=O)c1ccccc1` (centres undefined) here?
A: 31 mm

Tested on: Fusarium solani
Assay: Antifungal activity against Fusarium solani NCIM 1330 at 200 ug/disk after 48 hrs by agar disk diffusion method
Type: functional
Settings: NCIM 1330, 48 h, read-out: IZ
Procedure, shortened: as §2

Q: With `N=C1ON=C(N)C1C(CS(=O)(=O)c1ccc(Cl)cc1)S(=O)(=O)c1ccc(Cl)cc1` (centres undefined) as the molecule, how does the zone of inhibition at 200 µg/disc read?
A: 35 mm

Q: For `N=C1ON=C(N)C1C(CS(=O)(=O)c1ccccc1)S(=O)(=O)c1ccccc1` (centres undefined), which zone of inhibition at 200 µg/disc is on record?
A: 34 mm

Tested on: Curvularia lunata
Assay: Antifungal activity against Curvularia lunata NCIM 716 at 100 ug/disk after 48 hrs by agar disk diffusion method
Type: functional
Settings: NCIM 716, 48 h, read-out: IZ
Procedure, shortened: as §2

Q: Which zone of inhibition at 100 µg/disc does the source give for `N=C1ON=C(N)C1C(CS(=O)(=O)c1ccc(Cl)cc1)S(=O)(=O)c1ccc(Cl)cc1` (centres undefined) here?
A: 31 mm

Q: With `N=C1ON=C(N)C1C(CS(=O)(=O)c1ccccc1)S(=O)(=O)c1ccccc1` (centres undefined) as the molecule, how does the zone of inhibition at 100 µg/disc read?
A: 29 mm

Tested on: Curvularia lunata
Assay: Antifungal activity against Curvularia lunata NCIM 716 at 200 ug/disk after 48 hrs by agar disk diffusion method
Type: functional
Settings: NCIM 716, 48 h, read-out: IZ
Procedure, shortened: as §2

Q: With `N=C1ON=C(N)C1C(CS(=O)(=O)c1ccc(Cl)cc1)S(=O)(=O)c1ccc(Cl)cc1` (centres undefined) as the molecule, how does the zone of inhibition at 200 µg/disc read?
A: 33 mm

Q: For `N=C1ON=C(N)C1C(CS(=O)(=O)c1ccccc1)S(=O)(=O)c1ccccc1` (centres undefined), which zone of inhibition at 200 µg/disc is on record?
A: 32 mm

Tested on: Aspergillus niger
Assay: Antifungal activity against Aspergillus niger NCIM 596 at 100 ug/disk after 48 hrs by agar disk diffusion method
Type: functional
Settings: NCIM 596, 48 h, read-out: IZ
Procedure, shortened: as §2

Q: With `N=C1ON=C(N)C1C(CS(=O)(=O)c1ccc(Cl)cc1)S(=O)(=O)c1ccc(Cl)cc1` (centres undefined) as the molecule, how does the zone of inhibition at 100 µg/disc read?
A: 29 mm

Q: For `N=C1ON=C(N)C1C(CS(=O)(=O)c1ccccc1)S(=O)(=O)c1ccccc1` (centres undefined), which zone of inhibition at 100 µg/disc is on record?
A: 28 mm

Tested on: Aspergillus niger
Assay: Antifungal activity against Aspergillus niger NCIM 596 at 200 ug/disk after 48 hrs by agar disk diffusion method
Type: functional
Settings: NCIM 596, 48 h, read-out: IZ
Procedure, shortened: as §2

Q: Which zone of inhibition at 200 µg/disc does the source give for `N=C1ON=C(N)C1C(CS(=O)(=O)c1ccc(Cl)cc1)S(=O)(=O)c1ccc(Cl)cc1` (centres undefined) here?
A: 32 mm

Q: For `N=C1ON=C(N)C1C(CS(=O)(=O)c1ccccc1)S(=O)(=O)c1ccccc1` (centres undefined), which zone of inhibition at 200 µg/disc is on record?
A: 31 mm

Tested on: Staphylococcus aureus
Assay: Antibacterial activity against Staphylococcus aureus NCIM 5021 after 24 hrs by microdilution susceptibility method
Type: functional
Settings: NCIM 5021, 24 h
Procedure, shortened: (§3)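 MIC by microdilution susceptibility; compounds in DMSO, bacterial suspensions inoculated into wells. Incubation was at 36 °C for 24 h. MIC is the lowest compound concentration showing no turbidity. Chloramphenicol served as reference antibacterial.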

Q: Which MIC does the source give for `N=C1ON=C(N)C1C(CS(=O)(=O)c1ccc(Cl)cc1)S(=O)(=O)c1ccc(Cl)cc1` (centres undefined) here?
A: 50 mg/L (≈ 105 µM)

Tested on: Bacillus subtilis
Assay: Antibacterial activity against Bacillus subtilis NCIM 2063 after 24 hrs by microdilution susceptibility method
Type: functional
Settings: NCIM 2063, 24 h
Procedure, shortened: as §3

Q: Which MIC does the source give for `N=C1ON=C(N)C1C(CS(=O)(=O)c1ccc(Cl)cc1)S(=O)(=O)c1ccc(Cl)cc1` (centres undefined) here?
A: 50 mg/L (≈ 105 µM)

Tested on: Klebsiella pneumoniae
Assay: Antibacterial activity against Klebsiella pneumoniae NCIM 2957 after 24 hrs by microdilution susceptibility method
Type: functional
Settings: NCIM 2957, 24 h
Procedure, shortened: as §3

Q: For `N=C1ON=C(N)C1C(CS(=O)(=O)c1ccc(Cl)cc1)S(=O)(=O)c1ccc(Cl)cc1` (centres undefined), which MIC is on record?
A: 100 mg/L (≈ 210 µM)

Tested on: Proteus vulgaris
Assay: Antibacterial activity against Proteus vulgaris NCIM 2027 after 24 hrs by microdilution susceptibility method
Type: functional
Settings: NCIM 2027, 24 h
Procedure, shortened: as §3

Q: For `N=C1ON=C(N)C1C(CS(=O)(=O)c1ccc(Cl)cc1)S(=O)(=O)c1ccc(Cl)cc1` (centres undefined), which MIC is on record?
A: 100 mg/L (≈ 210 µM)

Tested on: Fusarium solani
Assay: Antifungal activity against Fusarium solani NCIM 1330 after 48 hrs by microdilution susceptibility method
Type: functional
Settings: NCIM 1330, 48 h
Procedure, shortened: (§4)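 Broth microdilution MIC; fungal suspensions were inoculated into wells containing compound dissolved in DMSO. Incubation was at 36 °C for 48 h. MIC was recorded as the lowest concentration with no turbidity. Ketoconazole was the reference antifungal.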

Q: Which MIC does the source give for `N=C1ON=C(N)C1C(CS(=O)(=O)c1ccc(Cl)cc1)S(=O)(=O)c1ccc(Cl)cc1` (centres undefined) here?
A: 100 mg/L (≈ 210 µM)

Tested on: Curvularia lunata
Assay: Antifungal activity against Curvularia lunata NCIM 716 after 48 hrs by microdilution susceptibility method
Type: functional
Settings: NCIM 716, 48 h
Procedure, shortened: as §4

Q: For `N=C1ON=C(N)C1C(CS(=O)(=O)c1ccc(Cl)cc1)S(=O)(=O)c1ccc(Cl)cc1` (centres undefined), which MIC is on record?
A: 50 mg/L (≈ 105 µM)

Tested on: Aspergillus niger
Assay: Antifungal activity against Aspergillus niger NCIM 596 after 48 hrs by microdilution susceptibility method
Type: functional
Settings: NCIM 596, 48 h
Procedure, shortened: as §4

Q: Which MIC does the source give for `N=C1ON=C(N)C1C(CS(=O)(=O)c1ccc(Cl)cc1)S(=O)(=O)c1ccc(Cl)cc1` (centres undefined) here?
A: 50 mg/L (≈ 105 µM)

Tested on: Radical scavenging activity
Assay: Antioxidant activity assessed as DPPH free radical scavenging activity at 100 uM after 20 mins
Type: functional
Settings: not given
Procedure, shortened: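 DPPH scavenging: compound solutions were added to DPPH in dioxane/ethanol and kept at ambient temperature for 20 min. Absorbance was read at 517 nm. The test–control difference was expressed as percent DPPH radical scavenging.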

Q: Which inhibition does the source give for `N=C1ON=C(N)C1C(CS(=O)(=O)c1ccc(Cl)cc1)S(=O)(=O)c1ccc(Cl)cc1` (centres undefined) here?
A: 94.5%

Q: With `N=C1ON=C(N)C1C(CS(=O)(=O)c1ccccc1)S(=O)(=O)c1ccccc1` (centres undefined) as the molecule, how does the inhibition read?
A: 85.8%

Tested on: not listed separately
Assay: Antioxidant activity assessed as nitric oxide production at 100 uM after 120 mins by Griess reagent method
Type: functional
Settings: not given
Procedure, shortened: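 Nitric oxide assay with Griess read-out. At intervals, 0.5 ml of incubation solution was mixed with 0.5 ml Griess reagent (1% sulfanilamide, 0.1% N-naphthylethylenediamine dihydrochloride, 2% o-phosphoric acid in water). The control received an equal amount of solvent and was handled identically.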

Q: With `N=C1ON=C(N)C1C(CS(=O)(=O)c1ccc(Cl)cc1)S(=O)(=O)c1ccc(Cl)cc1` (centres undefined) as the molecule, how does the inhibition read?
A: 95.4%

Q: With `N=C1ON=C(N)C1C(CS(=O)(=O)c1ccccc1)S(=O)(=O)c1ccccc1` (centres undefined) as the molecule, how does the inhibition read?
A: 84.9%
